Assay results published in ChEMBL document CHEMBL1122917, “Vinblastin-23-oyl amino acid derivatives: chemistry, physicochemical data, toxicity, and antitumor activities against P388 and L1210 leukemias” (J Med Chem, 1985).

Key:
Mus musculus [1] = test: Percent increase in life span at dose 6 mg/kg/day in 7 mice implanted with P388 leukemia cell line for 1,8,15 schedule days from Exp-1; assay type: functional
Mus musculus [2] = test: Number of survivors on 60th day at dose 6 mg/kg/day in 7 mice implanted with P388 leukemia cell line for 1,8.15 scheduled days from Exp-2; 0/10; assay type: functional
Mus musculus [3] = test: Percent increase in life span at dose 8 mg/kg/day in 7 mice implanted with P388 leukemia cell line for 1,8,15 schedule days from Exp-2; assay type: functional
Mus musculus [4] = test: Number of survivors on 60th day at dose 4 mg/kg/day in 10 mice implanted with P388 leukemia cell line; 0/9; assay type: functional
Mus musculus [5] = test: Number of survivors on 60th day at dose 5 mg/kg/day in 9 mice implanted with P388 leukemia cell line; 0/10; assay type: functional
Mus musculus [6] = test: Number of survivors of DBA2 mice on 60th day after inoculation with L1210 leukemia cell line intravenously at a dose of 10 mg/kg/day; 0/10; assay type: functional; settings: route intravenous
Mus musculus [7] = test: Number of survivors on 30th day at dose 7 mg/kg/day in 10 mice implanted with P388 leukemia cell line; 2/10; assay type: functional
Mus musculus [8] = test: Number of survivors on 30th day at dose 8 mg/kg/day in 10 mice implanted with P388 leukemia cell line; 8/10; assay type: functional
Mus musculus [9] = test: Number of survivors on 30th day at dose 9 mg/kg/day in 10 mice implanted with P388 leukemia cell line; 3/10; assay type: functional
Mus musculus [10] = test: Percent increase in life span at dose 4 mg/kg/day in 7 mice implanted with P388 leukemia cell line for 1,8,15 scheduled day from Exp-2; assay type: functional
Mus musculus [11] = test: Number of survivors on 60th day at dose 8 mg/kg/day in 9 mice implanted with P388 leukemia cell line; 0/9; assay type: functional
Mus musculus [12] = test: Number of survivors on 60th day at dose 4 mg/kg/day in 10 mice implanted with P388 leukemia cell line; 2/10; assay type: functional
Mus musculus [13] = test: Number of survivors of DBA2 mice on 30th day after inoculation with L1210 leukemia cell line intravenously at a dose of 55 mg/kg/day; 0/10; assay type: functional; settings: route intravenous
Mus musculus [14] = test: Number of survivors of DBA2 mice on 30th day after inoculation with L1210 leukemia cell line intravenously at a dose of 60 mg/kg/day; 0/10; assay type: functional; settings: route intravenous
Mus musculus [15] = test: Number of survivors of DBA2 mice on 30th day after inoculation with L1210 leukemia cell line intravenously at a dose of 65 mg/kg/day; 0/10; assay type: functional; settings: route intravenous
Mus musculus [16] = test: Percent increase in life span at dose 65 mg/kg/day in 10 mice implanted with P388 leukemia cell line; assay type: functional
Method in brief: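 Female DBA2 mice inoculated iv on day 0 with 10^4 P388 cells; single iv treatment on day 1 with drug as sulfate salt in physiological saline. Survival followed; %ILS from all deaths and survivors as (T/C × 100) − 100, maximal MST 30 days; survivors counted on days 30 and 60. Most experiments confirmed three times.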

Mus musculus [17] = test: Number of survivors on 60th day at dose 65 mg/kg/day in 7 mice implanted with P388 leukemia cell line for 1,8,15 scheduled days in Exp-2; 0/10; assay type: functional
Mus musculus [18] = test: Number of survivors on 30th day at dose 50 mg/kg/day in 10 mice implanted with P388 leukemia cell line; 7/10; assay type: functional
Mus musculus [19] = test: Number of survivors on 30th day at dose 58 mg/kg/day in 10 mice implanted with P388 leukemia cell line;2/10; assay type: functional
Mus musculus [20] = test: Number of survivors of DBA2 mice on 60th day after inoculation with L1210 leukemia cell line intravenously at a dose of 60 mg/kg/day; 0/10; assay type: functional; settings: route intravenous
Mus musculus [21] = test: Number of survivors of DBA2 mice on 60th day after inoculation with L1210 leukemia cell line intravenously at a dose of 65 mg/kg/day; 0/10; assay type: functional; settings: route intravenous
Mus musculus [22] = test: Number of survivors on 30th day at dose 60 mg/kg/day in 10 mice implanted with P388 leukemia cell line for 1st scheduled day; 8/10; assay type: functional
Mus musculus [23] = test: Number of survivors on 30th day at dose 65 mg/kg/day in 10 mice implanted with P388 leukemia cell line; 7/9; assay type: functional
Mus musculus [24] = test: Number of survivors on 30th day at dose 70 mg/kg/day in 10 mice implanted with P388 leukemia cell line; 5/11; assay type: functional
Mus musculus [25] = test: Number of survivors on 30th day at dose 60 mg/kg/day in 10 mice implanted with P388 leukemia cell line 1,5,9 scheduled days; 9/9; assay type: functional
Mus musculus [26] = test: Number of survivors on 60th day at dose 2.5 mg/kg/day in 10 mice implanted with P388 leukemia cell line for 1st scheduled day; 0/10; assay type: functional
Mus musculus [27] = test: Number of survivors of DBA2 mice on 30th day after inoculation with L1210 leukemia cell line intravenously at a dose of 3 mg/kg/day; 0/11; assay type: functional; settings: route intravenous
Mus musculus [28] = test: Number of survivors on 30th day at dose 7 mg/kg/day in 10 mice implanted with P388 leukemia cell line; 0/10; assay type: functional
Mus musculus [29] = test: Number of survivors on 30th day at dose 6 mg/kg/day in 10 mice implanted with P388 leukemia cell line; 0/10; assay type: functional
Mus musculus [30] = test: Percent increase in life span of BDF1 mice after inoculation with P388 leukemia intraperitoneally at a dose of 2.5 mg/kg per day; settings: P388, ip
Mus musculus [31] = test: Number of survivors of DBA2 mice on 60th day after inoculation with L1210 leukemia cell line intravenously at a dose of 0.5 mg/kg/day; 0/10; assay type: functional; settings: route intravenous
Mus musculus [32] = test: Percent increase in life span of DBA2 mice after inoculation with L1210 leukemia intravenously at a dose of 4.5 mg/kg per day; assay type: functional; settings: route intravenous
Mus musculus [33] = test: Percent increase in life span of DBA2 mice after inoculation with L1210 leukemia intravenously at a dose of 0.5 mg/kg per day; assay type: functional; settings: route intravenous
Mus musculus [34] = test: Number of survivors of DBA2 mice on 30th day after inoculation with L1210 leukemia cell line intravenously at a dose of 2.5 mg/kg/day; 0/10; assay type: functional; settings: route intravenous
Mus musculus [35] = test: Number of survivors of DBA2 mice on 60th day after inoculation with L1210 leukemia cell line intravenously at a dose of 1.5 mg/kg/day; 0/10; assay type: functional; settings: route intravenous
Mus musculus [36] = test: Number of survivors of DBA2 mice on 30th day after inoculation with L1210 leukemia cell line intravenously at a dose of 3.5 mg/kg/day; 0/10; assay type: functional; settings: route intravenous
Mus musculus [37] = test: Number of survivors of DBA2 mice on 60th day after inoculation with L1210 leukemia cell line intravenously at a dose of 6.5 mg/kg/day; 0/10; assay type: functional; settings: route intravenous
Mus musculus [38] = test: Number of survivors of DBA2 mice on 60th day after inoculation with L1210 leukemia cell line intraperitoneally at a dose of 0.22 mg/kg/day; 0/10; assay type: functional; settings: route intraperitoneal
Mus musculus [39] = test: Number of survivors of BDF1 mice on 30th day after inoculation with P388 leukemia cell line intraperitoneally at a dose of 2.7 mg/kg/day; 0/11; settings: route intraperitoneal

CCOC(=O)[C@@H](NC(=O)[C@@]1(O)[C@H](O)[C@]2(CC)C=CCN3CC[C@@]4(c5cc([C@@]6(C(=O)OC)C[C@H]7C[N@](CCc8c6[nH]c6ccccc86)C[C@](O)(CC)C7)c(OC)cc5N(C)[C@@]14C)[C@@H]32)[C@@H](C)CC
ILS at 6 mg/kg/day (Mus musculus [1]): 150%
Survivors (Mus musculus [2]): 0
ILS at 8 mg/kg/day (Mus musculus [3]): > 482%
Survivors (Mus musculus [4]): 0
Survivors (Mus musculus [5]): 0
Survivors (Mus musculus [6]): 0
Survivors (Mus musculus [7]): 2
Survivors (Mus musculus [8]): 8
Survivors (Mus musculus [9]): 3

CC[C@]1(O)C[C@@H]2CN(CCc3c([nH]c4ccccc34)[C@@](C(=O)OC)(c3cc4c(cc3OC)N(C)[C@H]3[C@@](O)(C(=O)OC)[C@H](OC(C)=O)[C@]5(CC)C=CCN6CC[C@]43[C@@H]65)C2)C1 [VINBLASTINE]
ILS at 4 mg/kg/day (Mus musculus [10]): 35%
Survivors (Mus musculus [11]): 0
Survivors (Mus musculus [12]): 2

CCOC(=O)[C@H](Cc1c[nH]c2ccccc12)NC(=O)[C@@]1(O)[C@H](O)[C@]2(CC)C=CCN3CC[C@@]4(c5cc([C@@]6(C(=O)OC)C[C@H]7C[N@](CCc8c6[nH]c6ccccc86)C[C@](O)(CC)C7)c(OC)cc5N(C)[C@@]14C)[C@@H]32
Survivors (Mus musculus [13]): 0
Survivors (Mus musculus [14]): 0
Survivors (Mus musculus [15]): 0
ILS at 65 mg/kg/day (Mus musculus [16]): > 173%
Survivors (Mus musculus [17]): 0
Survivors (Mus musculus [18]): 7
Survivors (Mus musculus [19]): 2
Survivors (Mus musculus [20]): 0
Survivors (Mus musculus [21]): 0
Survivors (Mus musculus [22]): 8
Survivors (Mus musculus [23]): 7
Survivors (Mus musculus [24]): 5
Survivors (Mus musculus [25]): 9

CC[C@]1(O)C[C@@H]2CN(CCc3c([nH]c4ccccc34)[C@@](C(=O)OC)(c3cc4c(cc3OC)N(C)[C@H]3[C@@](O)(C(N)=O)[C@H](O)[C@]5(CC)C=CCN6CC[C@]43[C@@H]65)C2)C1 [VINDESINE]
Survivors (Mus musculus [26]): 0
Survivors (Mus musculus [27]): 0
Survivors (Mus musculus [28]): 0
Survivors (Mus musculus [29]): 0
ILS at 2.5 mg/kg/day (Mus musculus [30]): 150%

CC[C@]1(O)C[C@H]2CN(CCc3c([nH]c4ccccc34)[C@@](C(=O)OC)(c3cc4c(cc3OC)N(C=O)[C@H]3[C@@](O)(C(=O)OC)[C@H](OC(C)=O)[C@]5(CC)C=CCN6CC[C@]43[C@@H]65)C2)C1 [VINCRISTINE]
Survivors (Mus musculus [31]): 0
ILS at 4.5 mg/kg/day (Mus musculus [32]): 20%
ILS at 0.5 mg/kg/day (Mus musculus [33]): 1%
Survivors (Mus musculus [34]): 0
Survivors (Mus musculus [35]): 0
Survivors (Mus musculus [36]): 0
Survivors (Mus musculus [37]): 0
Survivors (Mus musculus [38]): 0
Survivors (Mus musculus [39]): 0
